What is called IC50 is the point on the concentration scale where inhibition reaches its midpoint.

The results in this text go back to PubChem BioAssay AID463152 (The Scripps Research Institute Molecular Screening Center, 2010).

Structures are written as SMILES.

The target in the assay is Nuclear receptor ROR-alpha (Homo sapiens) (UniProt P35398). Nature of the assay: RORA inhibitor potency, reporter decrease, dose response, RORA inverse agonist project, cell-based, luminescence, assay provider (AID 463152). The settings on record: HEK293T GAL4-RORa LBD luciferase reporter, 20 h. The procedure, abridged: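 Test system: HEK293T with GAL4-RORα LBD and UAS-luciferase reporter; Timing: 20 h compound treatment; Detection: luciferase luminescence; Measure: IC50 from four-parameter fit of signal relative to DMSO; Control set: DMSO-treated wells as reference; Replicates: n of 8.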
Sequence of Nuclear receptor ROR-alpha (Homo sapiens) (P35398 whole entry, looked up, the tested form may be a part): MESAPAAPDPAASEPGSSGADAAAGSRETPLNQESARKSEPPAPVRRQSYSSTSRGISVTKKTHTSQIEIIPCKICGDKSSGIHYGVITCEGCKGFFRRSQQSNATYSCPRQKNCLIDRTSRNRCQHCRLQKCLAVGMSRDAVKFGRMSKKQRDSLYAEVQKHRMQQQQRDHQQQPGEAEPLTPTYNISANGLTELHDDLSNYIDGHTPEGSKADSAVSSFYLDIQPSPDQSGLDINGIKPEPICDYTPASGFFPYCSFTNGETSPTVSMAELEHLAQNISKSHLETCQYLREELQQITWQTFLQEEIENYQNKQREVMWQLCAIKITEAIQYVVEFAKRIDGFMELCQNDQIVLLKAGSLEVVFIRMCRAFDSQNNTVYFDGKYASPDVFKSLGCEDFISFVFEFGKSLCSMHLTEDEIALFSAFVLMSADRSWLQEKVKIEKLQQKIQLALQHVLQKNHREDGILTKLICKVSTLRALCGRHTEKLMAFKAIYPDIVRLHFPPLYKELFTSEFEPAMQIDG

For `O=S(=O)(Nc1ccc(C(O)(C(F)(F)F)C(F)(F)F)cc1)c1cccs1`, the IC50 is 480 nM.
